{"source": "paper PMC10213863", "about": "(Cell Reports Medicine, 2023)", "key": {"TLR8 [1]": {"biological_target": "T1, TLR8 (Homo sapiens, UniProt Q9NR97)", "T1 sequence (Q9NR97 27-1041)": "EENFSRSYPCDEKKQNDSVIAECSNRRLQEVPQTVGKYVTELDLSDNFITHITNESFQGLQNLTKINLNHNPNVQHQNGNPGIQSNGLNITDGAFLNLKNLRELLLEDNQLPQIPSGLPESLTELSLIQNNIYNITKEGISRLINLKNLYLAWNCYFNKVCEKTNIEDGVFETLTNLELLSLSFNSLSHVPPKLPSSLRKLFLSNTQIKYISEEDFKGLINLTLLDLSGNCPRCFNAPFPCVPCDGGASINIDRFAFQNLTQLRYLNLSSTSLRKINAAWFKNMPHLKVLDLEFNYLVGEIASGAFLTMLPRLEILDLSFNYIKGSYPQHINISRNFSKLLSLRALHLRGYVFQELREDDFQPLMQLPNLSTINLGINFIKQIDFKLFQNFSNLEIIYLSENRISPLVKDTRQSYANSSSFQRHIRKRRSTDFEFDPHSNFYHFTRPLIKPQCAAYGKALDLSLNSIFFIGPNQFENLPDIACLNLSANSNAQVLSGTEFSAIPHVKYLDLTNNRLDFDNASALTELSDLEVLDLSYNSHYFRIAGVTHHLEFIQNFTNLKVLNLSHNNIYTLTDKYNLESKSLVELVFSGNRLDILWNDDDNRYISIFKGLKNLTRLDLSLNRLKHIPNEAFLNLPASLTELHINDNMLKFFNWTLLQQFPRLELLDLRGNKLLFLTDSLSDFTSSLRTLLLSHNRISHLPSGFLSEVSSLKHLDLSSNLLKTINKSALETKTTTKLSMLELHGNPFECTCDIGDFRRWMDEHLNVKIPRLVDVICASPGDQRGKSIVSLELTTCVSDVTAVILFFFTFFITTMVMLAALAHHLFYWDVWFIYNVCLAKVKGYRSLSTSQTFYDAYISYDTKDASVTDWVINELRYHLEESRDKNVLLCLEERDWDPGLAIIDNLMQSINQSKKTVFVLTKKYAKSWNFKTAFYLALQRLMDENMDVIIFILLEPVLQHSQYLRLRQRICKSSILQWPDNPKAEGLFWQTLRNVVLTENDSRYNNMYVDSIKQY", "assay": "HEK293-NFkB-luciferase reporter cells transfected with TLR8, R848 stimulation", "assay_type": "cell-based", "in_short": "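HEK293-NFkB-luciferase cells stably expressing HA-tagged human TLR7 or TLR8 were pre-treated 60 min at 37°C, 5% CO2 with increasing concentrations of test compound or 0.25% v/v DMSO. They were then stimulated 6 h with R848: 0.3 μM for TLR7, 4 μM for TLR8. Luciferase activity […] was read by Bright-Glo luminescence.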"}, "TLR9": {"biological_target": "T2, TLR9 (Homo sapiens, UniProt Q9NR96)", "T2 sequence (Q9NR96 26-1032)": "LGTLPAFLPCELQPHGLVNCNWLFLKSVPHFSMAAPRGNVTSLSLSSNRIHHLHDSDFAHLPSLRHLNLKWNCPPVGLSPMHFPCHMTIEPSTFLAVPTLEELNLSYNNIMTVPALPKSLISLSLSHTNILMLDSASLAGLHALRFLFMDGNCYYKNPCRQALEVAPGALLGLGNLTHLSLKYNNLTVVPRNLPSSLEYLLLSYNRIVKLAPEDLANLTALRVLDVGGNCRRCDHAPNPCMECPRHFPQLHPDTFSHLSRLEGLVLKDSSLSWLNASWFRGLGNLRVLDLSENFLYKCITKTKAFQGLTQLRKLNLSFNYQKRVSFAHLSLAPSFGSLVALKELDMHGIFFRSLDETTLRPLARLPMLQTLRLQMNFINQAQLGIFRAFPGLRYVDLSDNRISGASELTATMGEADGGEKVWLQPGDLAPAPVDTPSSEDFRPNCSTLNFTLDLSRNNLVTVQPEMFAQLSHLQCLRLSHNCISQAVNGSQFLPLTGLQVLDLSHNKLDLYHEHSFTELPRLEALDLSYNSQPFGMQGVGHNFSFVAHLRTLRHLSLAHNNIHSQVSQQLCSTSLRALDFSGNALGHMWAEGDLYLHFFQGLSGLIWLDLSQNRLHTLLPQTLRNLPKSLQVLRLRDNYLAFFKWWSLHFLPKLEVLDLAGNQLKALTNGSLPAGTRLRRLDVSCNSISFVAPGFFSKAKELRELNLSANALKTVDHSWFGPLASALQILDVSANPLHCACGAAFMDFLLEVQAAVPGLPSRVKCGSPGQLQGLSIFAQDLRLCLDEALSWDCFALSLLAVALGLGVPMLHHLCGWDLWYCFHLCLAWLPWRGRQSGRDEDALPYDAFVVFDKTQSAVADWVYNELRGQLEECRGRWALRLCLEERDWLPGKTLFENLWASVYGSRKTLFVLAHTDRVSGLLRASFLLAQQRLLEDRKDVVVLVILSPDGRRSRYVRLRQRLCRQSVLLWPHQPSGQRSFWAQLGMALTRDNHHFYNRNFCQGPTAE", "assay": "Isolated human pDC assay, ODN2216-driven IFN-α", "assay_type": "cell-based", "settings": "fixed dose of MHV370", "in_short": "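pDCs were negatively enriched from PBMCs and resuspended in RPMI1640 with 10 ng/mL recombinant human IL-3. They were pre-treated 30 min with test compound or 0.25% v/v DMSO. Stimulation was 20 h at 37°C, 5% CO2 with ssRNA40 (10 μg/mL plus 25 μg/mL DOTAP) or ODN2216 (0.3 μM). IFN-α in supernatants was read by AlphaLisa; viability by CellTiter-Glo.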"}, "IL-1 receptor (IL-1R)": {"biological_target": "IL-1 receptor (IL-1R) (Homo sapiens, UniProt P14778)", "sequence (P14778 18-569)": "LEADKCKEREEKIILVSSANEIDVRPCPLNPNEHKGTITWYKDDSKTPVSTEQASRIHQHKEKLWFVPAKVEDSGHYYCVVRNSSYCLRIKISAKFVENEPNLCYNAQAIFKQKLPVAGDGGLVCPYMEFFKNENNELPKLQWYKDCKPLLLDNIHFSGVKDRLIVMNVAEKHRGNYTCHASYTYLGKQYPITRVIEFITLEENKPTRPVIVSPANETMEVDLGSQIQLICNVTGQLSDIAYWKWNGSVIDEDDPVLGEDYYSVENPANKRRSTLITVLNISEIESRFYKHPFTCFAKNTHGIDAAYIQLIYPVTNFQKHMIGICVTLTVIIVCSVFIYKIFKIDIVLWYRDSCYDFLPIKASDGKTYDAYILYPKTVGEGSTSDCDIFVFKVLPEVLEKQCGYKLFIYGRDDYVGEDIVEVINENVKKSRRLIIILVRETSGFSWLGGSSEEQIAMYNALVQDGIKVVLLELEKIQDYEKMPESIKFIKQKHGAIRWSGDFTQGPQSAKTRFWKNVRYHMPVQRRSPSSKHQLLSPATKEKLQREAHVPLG", "assay": "Human PBMC cytokine secretion, IL-1 receptor agonist", "assay_type": "cell-based", "settings": "human PBMCs; up to 10 μM; n = 5 donors, data not shown", "in_short": "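Human PBMCs were pre-incubated 30 min with test compound, then stimulated with the respective TLR or IL-1R agonist at doses from earlier work. Cytokines in supernatants were quantified by immunoassay. Viability across the dose range was checked by CellTiter-Glo.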"}, "TLR8 [2]": {"biological_target": "T1, TLR8", "assay": "Human whole blood assay, ssRNA-TNF", "assay_type": "cell-based", "in_short": "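Fresh human blood or 129/Sv mouse blood was taken into citrate and diluted 1:1 with RPMI1640. It was pre-incubated 30 min at 37°C, 5% CO2 with increasing concentrations of test compound or 0.25% v/v DMSO (final). Blood was then stimulated with TLR agonists at doses from earlier work, or with R848 (3 μM), and cytokines were quantified. Viability was checked by ATPlite luminescence.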"}, "[3]": {"system": "TMPD-induced peritonitis in Balb/c mice", "assay": "Mouse TMPD peritonitis", "assay_type": "in vivo", "settings": "prophylactic oral b.i.d.", "in_short": "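Female Balb/c mice (5 per group) were dosed orally b.i.d. from day −1 with test compound in 0.5% MC/0.5% Tween80, or vehicle. On day 0 they were injected i.p. with 0.5 mL TMPD; naive mice were controls. Peritoneal lavage (HBSS, 2% FBS) supernatants were assayed for CCL2 by ELISA. Inflammatory monocytes were counted by flow (live/dead, CD11b, Ly6C, Ly6G). ISGs were measured by qPCR (2−ΔΔCt vs HPRT, triplicates), averaged and normalized to naive = 100%.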"}}}
{"compound": "Cc1cc(N2CCc3c(c(C)nn3CC34CCC(NC(=O)[C@@H]5COCCN5)(CC3)CC4)C2)c2cnn(C)c2n1", "note": "[MHV370, (S)-N-(4-((5-(1,6-dimethyl-1H-pyrazolo[3,4-b]pyridin-4-yl)-3-methyl-4,5,6,7-tetrahydro-1H-pyrazolo[4,3-c]pyridin-1-yl)methyl)bicyclo[2.2.2]octan-1-yl)morpholine-3-carboxamide]", "values": [{"measurement": "IC50", "setting": "TLR8 [1]", "result": "4.5 ± 1.1", "unit": "nM"}, {"measurement": "ODN2216/TLR9-dependent IFN-α secretion from pDCs", "setting": "TLR9", "result": "did not block"}, {"measurement": "interference with cytokine secretion, IL-1R agonist", "setting": "IL-1 receptor (IL-1R)", "result": "did not significantly interfere"}, {"measurement": "IC50", "setting": "TLR8 [2]", "result": "31 ± 4.4", "unit": "nM"}, {"measurement": "ex vivo stimulated PD marker CD69 in peripheral blood", "setting": "[3]", "result": "reduced in peripheral blood of mice in a dose-dependent manner"}, {"measurement": "panel of ISGs in peritoneal cells and blood", "setting": "[3]", "result": "dose-dependently suppressed"}, {"measurement": "inflammatory monocytes and CCL2 in the peritoneum", "setting": "[3]; day 7", "result": "dose-dependent reduction"}]}
